Measured values taken from PMC9513682 (RSC Advances, 2022).

Assays:
B-RAF(V600E) = B-RAF(V600E) (Homo sapiens, UniProt P15056, V600E); assay: B-RAF; type: biochemical; conditions: for IC50: B-RAF (V600E) IC50, n = 3; for selectivity for B-RAFV600E kinase over B-RAF wild-type kinase: ratio of kinase IC50 values
[1] = test system: phosphorylation of downstream ERK1/2 (pT202/Y204) in WM266.4 cells; assay: Cell-based B-RAFV600E kinase assay; conditions: for pERK 1/2: WM266.4 cell line, mean ± standard error of two experiments
How it was run: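 Phospho-ERK1/2 (pT202/Y204) and total ERK1/2 were measured by a single-step sandwich ELISA (affinity-tagged capture antibody, reporter-conjugated detector antibody). pERK was reported in ng/mL as duplicate determinations. % inhibition was calculated against untreated control cells, as mean ± S.E. of two experiments.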

B-RAF (wild-type) = B-RAF (wild-type) (Homo sapiens, UniProt P15056); assay: B-RAF; type: biochemical
Chain of B-RAF (wild-type) (P15056 whole entry): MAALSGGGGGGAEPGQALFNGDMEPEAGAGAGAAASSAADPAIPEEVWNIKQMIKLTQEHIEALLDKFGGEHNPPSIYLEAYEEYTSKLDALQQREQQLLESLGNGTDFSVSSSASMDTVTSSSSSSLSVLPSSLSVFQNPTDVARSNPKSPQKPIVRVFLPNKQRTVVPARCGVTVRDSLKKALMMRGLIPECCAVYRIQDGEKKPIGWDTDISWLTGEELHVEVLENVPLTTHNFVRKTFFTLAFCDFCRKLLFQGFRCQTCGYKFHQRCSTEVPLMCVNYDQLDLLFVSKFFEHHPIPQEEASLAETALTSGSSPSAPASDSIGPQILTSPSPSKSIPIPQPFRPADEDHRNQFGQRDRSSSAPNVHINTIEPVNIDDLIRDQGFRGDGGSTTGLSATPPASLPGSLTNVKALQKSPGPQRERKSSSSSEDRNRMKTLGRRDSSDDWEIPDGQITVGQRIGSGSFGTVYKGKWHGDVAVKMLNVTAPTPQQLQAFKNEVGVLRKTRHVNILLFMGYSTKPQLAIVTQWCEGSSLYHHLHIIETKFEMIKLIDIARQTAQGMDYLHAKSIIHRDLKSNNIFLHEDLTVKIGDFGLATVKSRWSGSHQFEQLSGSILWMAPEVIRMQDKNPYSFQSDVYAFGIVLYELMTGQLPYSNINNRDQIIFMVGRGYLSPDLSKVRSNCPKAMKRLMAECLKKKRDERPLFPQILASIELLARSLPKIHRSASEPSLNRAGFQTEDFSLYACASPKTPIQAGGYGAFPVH

Sk-mel-23 melanoma cells = assay: MTT cytotoxicity assay, B-RAF wild type melanoma cells; type: cell-based; conditions: Homo sapiens, SK-MEL-23, 48 h, read-out: Sk-mel-23 IC50
How it was run: (§1)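 WM266.4 (B-RAFV600E) and Sk-mel-23 (B-RAF wild type) melanoma cells were grown in DMEM with FBS, penicillin and streptomycin at 37 °C under CO₂. […] MTT reagent was added and cells re-incubated; absorbance was read at 590 nm. IC50 was taken from concentration–inhibition curves (n = 3).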

WM266.4 melanoma cells = assay: MTT cytotoxicity assay, B-RAFV600E-mutated melanoma cells; type: cell-based; conditions: for potency against WM266.4 melanoma cells relative to dabrafenib: WM266.4 cells
How it was run: as §1

Chain of B-RAF(V600E) (P15056 whole entry V600E): as the sequence (P15056 whole entry) above, with V600E counted along it

| Structure (SMILES) | IC50 (B-RAF(V600E)) [nM] | IC50 (B-RAF (wild-type)) [nM] | IC50 (Sk-mel-23 melanoma cells) [nM] | selectivity for B-RAFV600E kinase over B-RAF wild-type kinase (B-RAF(V600E)) | potency against WM266.4 melanoma cells relative to dabrafenib (WM266.4 melanoma cells) | other results |
| --- | --- | --- | --- | --- | --- | --- |
| Cc1ccc(C(CS(=O)(=O)c2ccccc2)=NNC(N)=S)cc1 [Compound 3, 2-Benzenesulfonyl-1-p-tolyl-ethanone thiosemicarbazone] | 115 ± 6 | – | – | – | – | – |
| Cc1ccc(C(CS(=O)(=O)c2ccccc2)=NNc2nc(C)c(N=Nc3ccccc3)s2)cc1 [Compound 7a, N-(2-Benzenesulfonyl-1-p-tolyl-ethylidene)-N′-(4-methyl-5-phenylazo-thiazol-2-yl)-hydrazine] | 199 ± 10 | – | – | – | – | – |
| Cc1ccc(C(CS(=O)(=O)c2ccccc2)=NNc2nc(C)c(N=Nc3cccc(C)c3)s2)cc1 [Compound 7b, N-(2-Benzenesulfonyl-1-p-tolyl-ethylidene)-N′-(4-methyl-5-m-tolylazo-thiazol-2-yl)-hydrazine] | 36.3 ± 1.9 | 124 ± 6.6 | 7870 ± 400 | approximately four | three to five | pERK 1/2 [1]: 1.339 ± 0.035 ng mL^−1 |
| Cc1ccc(N=Nc2sc(NN=C(CS(=O)(=O)c3ccccc3)c3ccc(C)cc3)nc2C)cc1 [Compound 7c, N-(2-Benzenesulfonyl-1-p-tolyl-ethylidene)-N′-(4-methyl-5-p-tolylazo-thiazol-2-yl)-hydrazine] | 108 ± 5.6 | – | – | – | – | – |
| Cc1ccc(C(CS(=O)(=O)c2ccccc2)=NNC2=NC(=O)C(=NNc3ccccc3)S2)cc1 [Compound 11a, 2-[N′-(2-Benzenesulfonyl-1-p-tolyl-ethylidene)-hydrazino]-5-(phenyl-hydrazono)-thiazol-4-one] | 84.9 ± 4.4 | 361 ± 19.4 | 430 ± 20 | approximately four | three to five | – |
| Cc1ccc(C(CS(=O)(=O)c2ccccc2)=NNC2=NC(=O)C(=NNc3ccc(Cl)cc3)S2)cc1 [Compound 11b, 2-[N′-(2-Benzenesulfonyl-1-p-tolyl-ethylidene)-hydrazino]-5-[(4-chloro-phenyl)-hydrazono]-thiazol-4-one] | 185 ± 9.6 | – | – | – | – | – |
| Cc1ccc(C(CS(=O)(=O)c2ccccc2)=NNC2=NC(=O)C(=NNc3ccc([N+](=O)[O-])cc3)S2)cc1 [Compound 11c, 2-[N′-(2-Benzenesulfonyl-1-p-tolyl-ethylidene)-hydrazino]-5-[(4-nitro-phenyl)-hydrazono]-thiazol-4-one] | 95.4 ± 5 | 229 ± 12.3 | 22300 ± 1140 | – | 11 fold | – |
| Cc1ccc(C(CS(=O)(=O)c2ccccc2)=NN=C2N=C(c3ccc(Br)cc3)CS2)cc1 [Compound 13a, N-(2-Benzenesulfonyl-1-p-tolyl-ethylidene)-N′-[4-(4-bromo-phenyl)-5H-thiazol-2-ylidene]-hydrazine] | 23.1 ± 1.2 | 97.9 ± 5.2 | 50200 ± 2560 | approximately four | three to five | – |
| Cc1ccc(C(CS(=O)(=O)c2ccccc2)=NN=C2N=C(c3ccc(C)cc3)CS2)cc1 [Compound 13b, N-(2-Benzenesulfonyl-1-p-tolyl-ethylidene)-N′-(4-p-tolyl-5H-thiazol-2-ylidene)-hydrazine] | 206 ± 11 | – | – | – | – | – |
| Cc1ccc(C(CS(=O)(=O)c2ccccc2)=NNc2nc(-c3ccc(OCCCCOc4ccc(-c5csc(NN=C(CS(=O)(=O)c6ccccc6)c6ccc(C)cc6)n5)cc4)cc3)cs2)cc1 [Compound 15, 1,1′-[1,4-Butanediylbis(oxy)]bis[4-(2-{[2-(benzenesulfonyl)-1-(p-tolyl)ethylidene]-hydrazino}thiazol-4-yl)benzene]] | 51.9 ± 2.7 | 251 ± 13.5 | 17600 ± 890 | 5 fold | – | cytotoxic potency toward WM266.4 rather than Sk-mel-23 melanoma cells (WM266.4 melanoma cells; WM266.4 (B-RAFV600E-mutated) versus Sk-mel-23 (B-RAF wild type)): equal potency |
| NC(=S)NN=C(CS(=O)(=O)c1ccccc1)c1ccc(F)cc1 [Compound 17, 2-Benzenesulfonyl-1-(4-fluorophenyl)-ethanone thiosemicarbazone] | 68.2 ± 3.5 | 153 ± 8.2 | 12400 ± 630 | – | 11 fold | activity toward B-rafV600E as share of the activity of dabrafenib (B-RAF(V600E); relative to dabrafenib): 70% |
| COc1ccc(-c2csc(NN=C(CS(=O)(=O)c3ccccc3)c3ccc(F)cc3)n2)cc1 [Compound 19, N-[2-Benzenesulfonyl-1-(4-fluorophenyl)-ethylidene]-N′-[4-(4-methoxyphenyl)thiazol-2-yl]-hydrazine] | 116 ± 8 | – | – | – | – | – |
| CC(C)(C)c1nc(-c2cccc(NS(=O)(=O)c3c(F)cccc3F)c2F)c(-c2ccnc(N)n2)s1 [Dabrafenib, dabrafenib] | – | – | 9030 ± 460 | – | – | pERK 1/2 [1]: 0.769 ± 0.018 ng mL^−1; % inhibition of pERK 1/2 ([1]; WM266.4 cells, compared with the control cancer cells): 71.9% |
